Compound activity (PubChem BioAssay)
In the library only some 2.9% were active in any assay of this set; here they are far more common.
CAL PDZ FP-1: CAL PDZ peptide-binding inhibitors, primary screen, biochemical, fluorescence polarization, Cer-tagged CAL PDZ, HTS; Golgi-associated PDZ and coiled-coil motif-containing protein (Homo sapiens), Q9HD26; purified CAL PDZ, TMR-peptide fluorescence polarization, 1 h; inhibition, % at 20 µM; actives 0.02% (n = 330,000); AID 504414, 2011;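 active = highest replicate inhibition of at least 40%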;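 note: plate controls were DMSO neutral control wells for no effect and unlabeled competitor peptide control wells for full effect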
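Test system: tagged CAL PDZ domain / Buffer or medium: sodium phosphate/NaCl buffer pH 7.4 with TCEP, IgG, Thesit / Reagent: TMR-labelled reporter peptide T*-PRC34 bound in PDZ groove / Compound dosing: single point, 20 µM / Schedule: 1 h incubation at room temperature before polarization reading / Technique: fluorescence polarization (mP) / Benchmarks: unlabelled peptide, DMSO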
ERAP1 HTS inh: human ERAP1 aminopeptidase inhibitors, primary screen, biochemical, single point, plate reader; inhibition, % at 10.7 µM; AID 652197, 2013; actives 0.15% (n = 340,000); Endoplasmic reticulum aminopeptidase 1 (Homo sapiens), Q9NZ08; recombinant ERAP1, Leu-AMC fluorescence, 60 min;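 active = mean replicate inhibition of at least 30%, or all replicates individually reaching that 30% level; inactive = mean below 30% and not every replicate reaching it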;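 note: 0% = neutral control wells and 100% = L-leucinethiol positive control wells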
SIRT5 block: SIRT5 desuccinylase inhibitors, primary screen, biochemical, fluorescence imaging, single point, set 5. NAD-dependent protein deacylase sirtuin-5, mitochondrial (Homo sapiens), Q9NXA8. Purified SirT5, succinyl-peptide AMC, trypsin-coupled fluorescence. inhibition, % at 15 µM. actives 1.1% (n = 330,000); in the data active = inhibition above about 15%; inconclusive = no clear call, values can overlap the other calls
Target sequence (Q9NXA8 whole entry, looked up): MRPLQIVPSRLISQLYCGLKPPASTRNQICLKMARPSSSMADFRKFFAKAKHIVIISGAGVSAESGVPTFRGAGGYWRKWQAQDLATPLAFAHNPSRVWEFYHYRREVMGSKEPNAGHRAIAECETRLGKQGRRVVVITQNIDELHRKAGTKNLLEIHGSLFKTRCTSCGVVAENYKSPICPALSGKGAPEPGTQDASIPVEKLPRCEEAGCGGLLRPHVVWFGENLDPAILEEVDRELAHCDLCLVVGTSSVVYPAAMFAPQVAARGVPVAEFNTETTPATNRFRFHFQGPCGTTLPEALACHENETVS
S100A4 MyoIIA: inhibitors of S100A4-myosin IIA peptide binding, primary screen, biochemical, fluorescence polarization, TAMRA-MyoIIA peptide | inhibition, % at 10.7 µM | Protein S100-A4 (Homo sapiens), P26447 | AID 652163, 2013 | actives 0.14% (n = 360,000);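 active = mean inhibition of at least 70% across replicates, with every replicate also reaching that level; inconclusive = mean inhibition reaches 70% but some replicates fall short; inactive = mean inhibition below 70%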
Target sequence (P26447 whole entry, looked up): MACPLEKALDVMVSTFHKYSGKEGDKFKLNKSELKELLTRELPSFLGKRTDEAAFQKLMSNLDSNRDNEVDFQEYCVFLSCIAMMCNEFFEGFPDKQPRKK
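Test system – S100A4 monomer (human) · Compound – single-point compound testing · Schedule – 5 min incubation before reading · Probe or stimulus – TAMRA-labelled myosin IIA heavy-chain peptide probe, 5 nM · Benchmarks – neutral control DMSO, positive control TFP · Medium – Calcium-containing HEPES buffer, pH 7.2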
DENV2 CPE rescue: inhibitors of DENV2 cytopathic effect, primary screen, cell-based, plate reader, single concentration; actives 1.7% (n = 350,000); CPE inhibition, % at 9.99 µM; DENV2-infected cells, cytopathic effect rescue; in the data active = CPE inhibition above about 20%, passing the limit was not always enough; inconclusive = no clear call, values can overlap the other calls; tested in BHK-21 cells;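 note: 0% = median of neutral control wells and 100% = median of positive control wells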
CAL PDZ FP-2: untagged CAL PDZ binding inhibitors, primary screen, biochemical, fluorescence polarization, HTS | Golgi-associated PDZ and coiled-coil motif-containing protein (Homo sapiens), Q9HD26 | purified CAL PDZ, TMR-peptide fluorescence polarization, 1 h | inhibition, % at 24.9 µM | actives 0.92% (n = 300,000) | AID 602252, 2012;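 active = mean inhibition of at least 30% with at least half of replicates also reaching 30%; inconclusive = no clear call, values can overlap the other calls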;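 note: 0% = DMSO neutral control and 100% = excess unlabeled competitor peptide PRC23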
An asterisk follows results filed as active; ? = inconclusive; / = no result shown.

SMILES	CAL PDZ FP-1	ERAP1 HTS inh	SIRT5 block	S100A4 MyoIIA	DENV2 CPE rescue	CAL PDZ FP-2
Cc1noc(C)c1NC(=O)Nc1cccc2c1O[C@@H](CN(C)S(=O)(=O)c1ccc(F)cc1)[C@@H](C)CN([C@@H](C)CO)C2=O	/	4.5	4.9	-2.2	89.3*	/
C=CCn1c(-c2ccccc2OC)n[nH]c1=S	-3.8	/	/	/	/	-2.2
COc1ccc(NC(=O)Oc2cc(C)ccc2C(C)C)cc1	-0.9	/	3.8	-7.2	1.7	88.6*
C[C@H](CO)N1C[C@H](C)[C@H](CN(C)S(=O)(=O)c2cn(C)cn2)Oc2ncc(C3=CCCC3)cc2C1=O	/	-0.8	-5.4	0.0	0.9	/
Cc1ccc(/C=N/Nc2ccc(C(=O)O)cc2)s1	0.4	-21.0	-1.5	-18.6	7.3	0.7
O=C(c1ccc(C(F)(F)F)cc1)C1CCCN(C(=O)Cn2cnnn2)C1 (centres undefined)	-2.7	0.3	-4.9	5.4	10.6	-0.3
COc1ccc(Nc2nnc(C)c3ccccc23)cc1C(N)=O	-1.7	/	/	/	/	-2.5
COc1ccc(C)cc1NC(=O)C(OC(=O)c1cnc(C)cn1)c1ccccc1 (centres undefined)	-1.9	-0.8	1.7	-2.7	2.9	-1.9
C[C@H]1CN([C@@H](C)CO)S(=O)(=O)c2ccc(C#CC3CC3)cc2O[C@H]1CN(C)CC1CCOCC1	/	2.3	-0.7	-1.8	-1.1	/
CC1(NCc2ccc(Cl)cc2)COP(=O)(NCc2ccccc2)OC1 (centres undefined)	-0.8	-0.8	15.8*	0.2	-0.8	-0.6
Cc1noc(C)c1NC(=O)Nc1ccc2c(c1)CC(=O)N([C@H](C)CO)C[C@H](C)[C@@H](CN(C)C(=O)Nc1ccc(F)cc1)O2	/	-2.9	5.5	5.8	-0.5	/
O=S1(=O)CC/C(=N\Nc2ccccc2)c2ccsc21	-0.8	0.0	-0.1	7.8	-5.2	33.2*
CCS(=O)(=O)N[C@@H]1C=C[C@H](CC(=O)Nc2ccc(-c3ccccc3)cc2)O[C@@H]1CO	/	1.9	/	-1.8	70.3*	/
COc1ccccc1CNC(=O)C[C@@H]1CC[C@@H]2[C@H](COC[C@@H](O)CN2C(=O)Nc2ccccc2)O1	/	-2.6	0.6	8.4	?	/
CN(C)C(=O)C[C@H]1CC[C@@H](NC(=O)c2ccc(F)cc2)[C@@H](CO)O1	/	0.6	-0.6	8.1	4.5	/
Cn1cnc(S(=O)(=O)N2CC[C@@H]3[C@H]2c2cc(C#CC4CCCC4)ccc2N[C@@H]3CO)c1	/	2.0	-2.6	-5.5	-6.7	/
COc1cc(N)ccc1Cc1ccc(N)cc1OC	/	/	/	/	/	55.8*
CC(=O)OC1CCC2(C)C(CCC3C2CC(=O)C2(C)C3CC(C3CCCC3=O)C2C(C)=O)C1 (centres undefined)	0.0	1.7	15.1*	-2.0	-4.4	9.0
OCC[C@@H]1C[C@H](O)[C@@H](O)[C@@]2(Cc3ccccc3CCO2)O1	-1.0	-1.7	4.0	26.7	?	-2.6
COC(=O)C[C@H]1CC[C@H]2[C@H](COc3ccc(NC(=O)Nc4cccc(F)c4)cc3C(=O)N2C)O1	/	1.3	-0.9	-4.0	4.8	/
C[C@H](CO)N1C[C@H](C)[C@@H](CN(C)Cc2ccc3c(c2)OCO3)Oc2cc(-c3cccc(C(=O)N(C)C)c3)ccc2S1(=O)=O	/	-0.4	17.8*	5.8	15.2	/
CC1CCCN(C(=O)COc2ccc3c(c2)OCO3)C1 (centres undefined)	0.8	-0.9	1.7	-11.9	?	/
CCO[C@@H]1OC(C(=O)NC2CC2)=C[C@H](c2ccc(C(F)(F)F)cc2)[C@H]1CCCO	-0.7	3.1	-0.6	11.5	11.8	-3.7
CC[n+]1c(/C=C/C=C/N(C(C)=O)c2ccccc2)sc2cc(OC)ccc21	/	11.7	-3.3	199.4*	-2.8	/
O=C(Nc1ccccc1F)N1C[C@H]2[C@@H](c3ccccc31)[C@@H](CO)N2C(=O)C1CCCCC1	/	-0.4	1.3	8.8	60.9*	/
SMILES	CAL PDZ FP-1	ERAP1 HTS inh	SIRT5 block	S100A4 MyoIIA	DENV2 CPE rescue	CAL PDZ FP-2
C[C@H](CO)N1C[C@H](C)[C@@H](CN(C)CC2CCCCC2)Oc2ccc(NC(=O)Nc3cccc4ccccc34)cc2CC1=O	/	0.2	1.6	-2.6	4.2	/
O=C(CN1CCOCC1)NCC[C@@H]1CC[C@@H](NC(=O)Nc2ccc(F)cc2)[C@@H](CO)O1	/	-2.8	9.2	1.7	23.7*	/
COc1ccc(NS(=O)(=O)c2ccc(/C=C/C(=O)O)cc2)cc1S(=O)(=O)N1CCOCC1	0.0	/	-2.8	-0.6	6.2	43.7*
CCOC(=O)c1ccc2[nH]c3c(c2c1)CCCCC3=O	-2.2	-3.2	-3.0	0.3	/	37.4*
CCCNC(=O)N1[C@H](CO)[C@H](c2ccccc2)[C@@H]1CNC(=O)C1CCCC1	/	0.0	-0.6	-2.9	22.1*	/
O=C(C[C@@H]1CC[C@@H]2[C@H](COC[C@@H](O)CN2C(=O)c2ccc(F)cc2)O1)NCCCN1CCOCC1	/	0.2	-0.5	-53.3	-3.2	/
C[C@H](CO)N1C[C@H](C)[C@H](CN(C)CC2CCCCC2)Oc2ccc(NS(=O)(=O)c3ccc(Cl)cc3)cc2CC1=O	/	-1.9	29.1*	27.5	0.0	/
Cn1c(=O)[nH]c(=O)c2c1[nH]c(=S)n2Cc1ccc(Cl)cc1	-0.5	44.6*	1.3	-0.7	-5.7	0.8
COCC(=O)Nc1ccc2c(c1)OC[C@@H](C)N(C(=O)c1ccccc1)C[C@@H](C)[C@H](OC)CN(C)C2=O	/	2.6	0.5	12.1	-4.4	/
COc1ccc(S(=O)(=O)Nc2ccc3c(c2)C(=O)N([C@@H](C)CO)C[C@H](C)[C@H](CN(C)S(=O)(=O)c2ccccc2)OCCCC[C@H](C)O3)cc1	/	0.4	5.6	-31.6	4.1	/
C[C@@H](NC(=O)[C@@H]1[C@@H](CO)[C@@H]2Cn3c(cccc3=O)[C@H]1N2Cc1ccccc1)c1ccccc1	/	-1.7	7.0	-5.9	-1.7	/
COc1ccc(-c2cnc3c(c2)C(=O)N([C@@H](C)CO)C[C@H](C)[C@@H](CN(C)Cc2ccc(C(=O)O)cc2)O3)cc1	/	-0.4	21.0*	-6.7	?	/
COc1ccc(NC(=O)C(OC(=O)c2cnc(C)cn2)c2ccccc2)cc1Cl (centres undefined)	-3.5	-2.9	-2.2	-1.2	74.5*	3.3
Cc1ccc(S(=O)(=O)Nc2ccc3c(c2)C(=O)N([C@@H](C)CO)C[C@@H](C)[C@@H](CN(C)C(=O)Nc2ccc(F)cc2)OCCCC[C@H](C)O3)cc1	/	-1.3	3.9	16.7	-1.0	/
